Source: PubChem
SIRT5 inh: SIRT5 desuccinylase inhibitors, primary screen, biochemical, fluorescence imaging, single point, set 5 | Purified SirT5, succinyl-peptide AMC, trypsin-coupled fluorescence | inhibition, % at 15 µM | 330,000 compounds, 1.1% hits | AID 652115, 2013; in the data active = inhibition above about 15%
Target sequence (Q9NXA8 whole entry, looked up): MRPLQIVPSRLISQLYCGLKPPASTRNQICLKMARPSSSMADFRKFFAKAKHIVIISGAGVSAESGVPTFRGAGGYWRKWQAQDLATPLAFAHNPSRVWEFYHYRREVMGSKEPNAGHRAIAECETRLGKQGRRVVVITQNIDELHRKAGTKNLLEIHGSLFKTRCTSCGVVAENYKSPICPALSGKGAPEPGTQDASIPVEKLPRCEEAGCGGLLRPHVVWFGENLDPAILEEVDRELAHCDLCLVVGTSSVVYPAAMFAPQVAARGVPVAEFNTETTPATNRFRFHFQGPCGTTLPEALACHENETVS
Ecoli rRNA inh: reduced GFP signal of wild-type E. coli, primary screen, bacterial rRNA inhibitor project, GFP/RFP fluorescence, OD600, single point. E. coli WT GFP vs humanized-ribosome RFP mutants, 24 h; stronger effect = lower value; DMSO median 0, no signal -100. GFP signal change (wild-type ribosome), % (concentration not given with the values). 350,000 compounds, 1.6% hits;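 active = significant combined selectivity score with lowered wild-type GFP, culture density cut under 30%, mutant RFP and density less affected; inactive = any of these conditions unmet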
C2C12 statin: suppressors of statin myotoxicity in C2C12 myotubes, primary screen, cell-based, single point, plate reader; C2C12 myotubes + simvastatin, ATP luminescence, 48 h; scaled: DMSO 0, geranylgeraniol control 100; rescue of ATP level, % at 7.49 µM; 330,000 compounds, 0.78% hits;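 active = mean ATP rescue above about 67%, or every replicate alone reaching that limit, limit read from the data, passing the limit was not always enough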;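 note: myotubes were challenged with 10 µM simvastatin during compound exposure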
PGC1a acetyl inh: inhibitors of PGC1a acetylation signal, primary screen, cell-based, U2OS, AlphaScreen, inhibitor mode. 350,000 compounds, 0.17% hits. AID 651687, 2012. inhibition, % at 15.6 µM. AlphaScreen anti-acetyl-lysine; with virally co-expressed GCN5 acetyltransferase;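 active = every replicate shows inhibition of at least 40%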;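 note: 0% = neutral control wells and 100% = positive control wells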
Cneo AK release: Cryptococcus neoformans cell lysis inducers, primary screen, AK release luminescence, single concentration; AID 651654, 2012; C. neoformans lysis, adenylate kinase release luminescence, 4 h; normalised: neutral wells 0, clomiphene wells 100; 360,000 compounds, 0.2% hits; lysis activity, % at 15 µM;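 active = mean lysis activity across replicates of at least 80%, whatever share of replicates individually reach that level; inactive = mean lysis activity below 80%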
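Schedule: static 4 h at 37 °C with compound, 1 h detection; system: C. neoformans cells; benchmarks: Clomiphene as positive control; buffer or medium: fresh YPD medium; measure: luminescence rise reflecting yeast cell lysis; measured by: luminescent adenylate kinase detection reagent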
S100A4 inh HTS: inhibitors of S100A4-myosin IIA peptide binding, primary screen, biochemical, fluorescence polarization, TAMRA-MyoIIA peptide; Protein S100-A4 (Homo sapiens), P26447; inhibition, % at 10.7 µM; 360,000 compounds, 0.14% hits;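 active = mean inhibition of at least 70% across replicates, with every replicate also reaching that level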
Target sequence (P26447 whole entry, looked up): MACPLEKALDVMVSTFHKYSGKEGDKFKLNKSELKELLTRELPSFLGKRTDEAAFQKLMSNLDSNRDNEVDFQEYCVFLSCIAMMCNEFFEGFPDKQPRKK
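Material: S100A4 monomer (human). Medium: Calcium-containing HEPES buffer, pH 7.2. Probe or stimulus: labelled myosin peptide probe, 5 nM. Compound dosing: one concentration per compound. Timing: polarization read 5 min after assay mix addition, stable 5–60 min. Benchmarks: DMSO as neutral control, TFP as positive control.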
Numbers without * were called inactive. In the library only some 3% were active in any assay of this set; here they are far more common.

Screening CO[C@H]1CN(C)C(=O)c2ccc(NC(=O)c3ccccc3)cc2OC[C@@H](C)N(C(=O)CN(C)C)C[C@@H]1C returned SIRT5 inh 0, Ecoli rRNA inh 1, C2C12 statin -9, PGC1a acetyl inh 4, Cneo AK release -1 and S100A4 inh HTS 4.
`O=C(CN1CCN(c2ccc(O)cc2)CC1)Nc1cc(S(=O)(=O)N2CCCC2)ccc1Cl` gave SIRT5 inh -5, Ecoli rRNA inh -21*, PGC1a acetyl inh -15 and S100A4 inh HTS -2.
O=C(CCN1CCCCC1)NCC[C@H]1CC[C@@H](NC(=O)Cc2cccnc2)[C@@H](CO)O1 was read as SIRT5 inh 5, Ecoli rRNA inh 2, C2C12 statin -5, PGC1a acetyl inh -7 and Cneo AK release -1.
For O=C(C[n+]1cc(-c2ccc(Cl)cc2)n2c1CCC2)Nc1nc(-c2ccccc2)cs1 the results were SIRT5 inh -3, Ecoli rRNA inh -44* and S100A4 inh HTS -4.
`CC(=O)Nc1ccc(NC(=O)C(C)OC(=O)CC2CCCCC2)cc1` (centres undefined) gave SIRT5 inh 4, Ecoli rRNA inh -2, C2C12 statin -17, Cneo AK release -1 and S100A4 inh HTS -5.
For Cc1cc(-c2onc3ccc(Cl)cc23)ccc1O the results were SIRT5 inh -1, Ecoli rRNA inh -31*, C2C12 statin 11, PGC1a acetyl inh -11, Cneo AK release -8 and S100A4 inh HTS -12.
Screening Cc1noc(C)c1S(=O)(=O)Nc1ccc2c(c1)C(=O)N([C@@H](C)CO)C[C@H](C)[C@H](CN(C)Cc1ccc3c(c1)OCO3)O2 returned SIRT5 inh 1, Ecoli rRNA inh -1, C2C12 statin 76*, PGC1a acetyl inh 16, Cneo AK release -2 and S100A4 inh HTS 3.
CC(=O)/C(C#N)=C1\NC(=O)C(Cc2ccccc2C)S1 (centres undefined) was read as SIRT5 inh 11, Ecoli rRNA inh -30*, PGC1a acetyl inh 7, Cneo AK release 2 and S100A4 inh HTS 29.
For O=C(Nc1nc(-c2ccc(Cl)cc2Cl)cs1)c1ccc(OCC2CCCO2)cc1 (centres undefined) the results were SIRT5 inh 112*, Ecoli rRNA inh 4, PGC1a acetyl inh 24, Cneo AK release 1 and S100A4 inh HTS 0.
`C[C@H]1CN([C@@H](C)CO)C(=O)c2cc(/C=C/c3ccccc3)cnc2O[C@H]1CN(C)S(C)(=O)=O` gave SIRT5 inh -18, Ecoli rRNA inh 0, C2C12 statin 6, PGC1a acetyl inh -11, Cneo AK release 19 and S100A4 inh HTS 18.
`C[C@H](CO)N1C[C@H](C)[C@@H](CN(C)S(=O)(=O)c2cccs2)Oc2ccc(NC(=O)Cc3ccccc3)cc2CC1=O` gave SIRT5 inh 2, Ecoli rRNA inh 0, C2C12 statin -18, PGC1a acetyl inh 1, Cneo AK release 2 and S100A4 inh HTS -3.
`COc1ccc2[nH]cc(C(=O)NCCc3ccccc3)c(=O)c2c1` gave SIRT5 inh 2, Ecoli rRNA inh -21*, C2C12 statin 4, Cneo AK release -1 and S100A4 inh HTS -1.
For Cc1noc(C)c1S(=O)(=O)N(C)C[C@H]1Oc2ccc(NC(=O)Nc3cccc4ccccc34)cc2CC(=O)N([C@@H](C)CO)C[C@@H]1C the results were SIRT5 inh 11, Ecoli rRNA inh -1, C2C12 statin 48, PGC1a acetyl inh 9, Cneo AK release -4 and S100A4 inh HTS -8.
For Cc1cc(C)c(-n2c(SCc3nc4ccccc4s3)n[nH]c2=O)c(C)c1 the results were SIRT5 inh -1, Ecoli rRNA inh -24* and S100A4 inh HTS -2.
`O=C(O)COc1ccc(/C=C/c2nc(-c3ccccc3O)n[nH]2)cc1` gave SIRT5 inh 1, Ecoli rRNA inh -17*, C2C12 statin -1, Cneo AK release -3 and S100A4 inh HTS -6.
C[C@H](O)C#Cc1ccc2c(c1)O[C@H](CN(C)C(=O)C1CCCCC1)[C@H](C)CN([C@@H](C)CO)S2(=O)=O was read as SIRT5 inh 9, Ecoli rRNA inh -5, C2C12 statin -2, PGC1a acetyl inh 13, Cneo AK release 94* and S100A4 inh HTS 14.
Screening O=S(c1ccc2ccccc2c1)c1cnns1 (centres undefined) returned C2C12 statin 124*, PGC1a acetyl inh -8 and Cneo AK release -3.
`O=C(C[C@H]1CC[C@H]2[C@@H](COC[C@@H](O)CN2C(=O)c2ccncc2)O1)NCc1cccc(F)c1` gave SIRT5 inh 0, Ecoli rRNA inh 3, C2C12 statin 1, PGC1a acetyl inh 1, Cneo AK release -1 and S100A4 inh HTS 18.
`C[C@@H]1CN([C@H](C)CO)S(=O)(=O)c2ccc(/C=C/c3ccccc3)cc2O[C@@H]1CN(C)C(=O)c1ccc2c(c1)OCO2` gave SIRT5 inh 23*, Ecoli rRNA inh -5, C2C12 statin 9, PGC1a acetyl inh 2, Cneo AK release 7 and S100A4 inh HTS -22.
`O=C(/C=C/c1ccc(Cl)cc1)N1CCN(c2c(Cl)cccc2[N+](=O)[O-])CC1` gave SIRT5 inh 0, Ecoli rRNA inh -13, Cneo AK release 0 and S100A4 inh HTS 0.
For COC(=O)C1=C(C)N(c2ccc(C)cc2)/C(=C/c2cccs2)C1=O the results were C2C12 statin 4, PGC1a acetyl inh -10 and Cneo AK release -2.
For Cc1ccc2c(C)c(C(=O)NCCc3ccco3)oc2c1C the results were SIRT5 inh -4, Ecoli rRNA inh -26*, C2C12 statin -6, PGC1a acetyl inh -4, Cneo AK release -2 and S100A4 inh HTS -4.
O=C(CN1C(=O)c2ccccc2C1=O)Nc1cccc(Cl)c1 was read as SIRT5 inh -3, Ecoli rRNA inh 11, C2C12 statin 13, PGC1a acetyl inh -4, Cneo AK release 1 and S100A4 inh HTS -3.
`Brc1ccc(N/N=C(/N=Nc2nn[nH]n2)c2ccccc2)cc1` gave SIRT5 inh 9, Ecoli rRNA inh -56, PGC1a acetyl inh 97* and S100A4 inh HTS 3.
